High-throughput results: PubChem, several laboratories
Sampled rows, rich in hits. Any-hit rate of the full collection: about 2.8%.
EP2 antag: blocks the human prostaglandin E2 receptor EP2 | P43116 | C6 glioma cells expressing human EP2, cAMP TR-FRET; cells stimulated with saturating PGE2 | inhibition, % at 25 µM | hit rate 0.52% among 260,000 | AID 1422;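 active = percent inhibition above 40 after rounding to a whole number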;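 also: rat C6 glioma host cells with rolipram phosphodiesterase inhibitor present; the protocol text gives 20 µM as final concentration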
Target sequence (P43116 whole entry, looked up): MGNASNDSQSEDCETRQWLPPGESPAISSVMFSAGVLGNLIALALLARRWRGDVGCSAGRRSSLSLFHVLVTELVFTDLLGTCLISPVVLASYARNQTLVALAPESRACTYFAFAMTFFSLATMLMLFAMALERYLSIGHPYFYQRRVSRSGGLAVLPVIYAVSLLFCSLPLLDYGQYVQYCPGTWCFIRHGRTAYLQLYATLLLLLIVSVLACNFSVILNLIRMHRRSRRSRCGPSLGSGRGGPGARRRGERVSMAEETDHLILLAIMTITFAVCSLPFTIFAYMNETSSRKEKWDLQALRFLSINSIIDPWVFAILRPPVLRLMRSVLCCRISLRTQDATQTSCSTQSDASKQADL
NPY-Y2 PAM-ag: human NPY-Y2 potentiation or agonism, primary screen. P49146. cells expressing NPY-Y2, potentiator/agonist read-out. activation, % at 3.6 µM. hit rate 0.45% among 220,000; in the data active = activation above about 27%;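 also: cells stimulated with NPY near EC25 plus isoproterenol at EC100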
Target sequence (P49146 whole entry, looked up): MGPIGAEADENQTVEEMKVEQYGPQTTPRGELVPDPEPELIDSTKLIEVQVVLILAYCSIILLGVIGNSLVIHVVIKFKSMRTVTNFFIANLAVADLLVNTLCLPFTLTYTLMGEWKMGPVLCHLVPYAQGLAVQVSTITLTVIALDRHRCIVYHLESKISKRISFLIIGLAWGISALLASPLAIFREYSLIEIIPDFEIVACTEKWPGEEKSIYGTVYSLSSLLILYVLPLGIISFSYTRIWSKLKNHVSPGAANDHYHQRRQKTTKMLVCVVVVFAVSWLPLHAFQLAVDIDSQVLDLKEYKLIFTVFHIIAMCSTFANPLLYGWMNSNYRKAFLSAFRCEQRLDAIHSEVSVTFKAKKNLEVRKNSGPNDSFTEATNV
EP2 modulator: modulates human prostaglandin E2 receptor EP2 signaling. P43116. EP2-expressing cells, cAMP HTRF FRET, PGE2 co-stimulation. induction, % at 25 µM. hit rate 0.83% among 260,000;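 active = compounds whose cAMP rise, as percent of the full-agonist control response, exceeds 60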;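 also: rat C6 glioma line stably carrying human EP2 under a CMV promoter; the protocol text gives 20 µM as final concentration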
NPY Y1 blocker: antagonists of human neuropeptide Y receptor Y1; P25929; HEK293-CNG Y1 cells, membrane potential fluorescence; NPY at EC95, then isoproterenol; inhibition, % at 3.6 µM; hit rate 1% among 200,000; AID 1040;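 active = inhibition above the campaign mean inhibition of all tested compounds plus 3 SD, cut at about 20% in these data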
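Assay system: HEK293 cells with Y1 receptor plus CNG channel | Probe or stimulus: NPY (25 nM), isoproterenol (1 µM), Ro 20-1724 (25 µM) | Timing: Compound incubation 1 h at room temperature, readout 45 min post-stimulation | Measured by: Membrane-potential fluorescent dye readout | Benchmarks: High control isoproterenol alone, low control NPY with isoproterenol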
NPY-Y1 PAM-ag: human NPY-Y1 potentiation or agonism, primary screen | P25929 | NPY-Y1 expressing cells, potentiator/agonist activation | activation, % at 3.6 µM | hit rate 0.37% among 220,000 | AID 1304; in the data active = activation above about 33%, passing the limit was not always enough;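 also: cells stimulated with NPY at EC10 then isoproterenol at EC100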
NPY Y2 blocker: NPY-Y2 (human) receptor antagonism | NPY-Y2 expressing cells, antagonist mode | P49146 | AID 793 | hit rate 0.99% among 140,000 | inhibition, % at 2.7 µM; in the data active = inhibition above about 17%
EP2 confirm: human EP2 receptor cAMP induction, negative in counter-screens | AID 1080 | shares compounds with EP2 modulator | C6 glioma EP2 cells, cAMP HTRF induction; plus low (about EC15) PGE2 agonist | hit rate 47% among 1,300 | calls only at 20 µM (by protocol);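 active = cAMP induction above 50% in the main assay while under 30% in all four parallel counter assays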;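 also: rat C6 glioma cells stably expressing human EP2 receptor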
Hits are given with their value.

How did CSc1nc2nccc(-c3ccc(-c4ccccc4)cc3)n2n1 do in these assays?
EP2 antag: inactive; NPY-Y2 PAM-ag: inactive; EP2 modulator: 70.1; NPY Y1 blocker: inactive; NPY-Y1 PAM-ag: inactive; NPY Y2 blocker: inactive; EP2 confirm: inactive

What do the screens show for `CC(Sc1ccc2ccccc2n1)C(=O)O` (stereo not drawn)?
NPY-Y2 PAM-ag: inactive; EP2 modulator: 97; NPY Y1 blocker: inactive; NPY-Y1 PAM-ag: inactive; NPY Y2 blocker: inactive; EP2 confirm: inactive

How did COc1ccc(C(=O)O)cc1NC(=S)NC(=O)c1ccc(-c2ccc(Cl)cc2)o1 do in these assays?
EP2 antag: inactive; NPY-Y2 PAM-ag: inactive; EP2 modulator: 95.0; NPY Y1 blocker: inactive; NPY-Y1 PAM-ag: inactive; EP2 confirm: active

Results for O=C(CCl)N=c1sccn1Cc1ccccc1Cl ?
EP2 antag: inactive; NPY-Y2 PAM-ag: inactive; EP2 modulator: inactive; NPY-Y1 PAM-ag: inactive

Results for S=c1[nH]nc(-c2ccccc2)n1/N=C/c1ccc(-c2ccccc2Cl)o1 ?
EP2 antag: inactive; NPY-Y2 PAM-ag: inactive; EP2 modulator: 78; NPY Y1 blocker: inactive; NPY-Y1 PAM-ag: inactive; NPY Y2 blocker: inactive; EP2 confirm: active

How did COc1ccc(C2=Nn3c(nnc3C3CCCCC3)SC2)cc1OC do in these assays?
EP2 antag: inactive; NPY-Y2 PAM-ag: inactive; EP2 modulator: 77; NPY Y1 blocker: 27; NPY-Y1 PAM-ag: inactive; NPY Y2 blocker: 58; EP2 confirm: active

Results for COc1ccc(C(c2nnnn2C2CCCC2)N2CCc3ccccc3C2)cc1OC (stereo not drawn) ?
EP2 antag: inactive; NPY-Y2 PAM-ag: inactive; EP2 modulator: inactive; NPY Y1 blocker: inactive; NPY-Y1 PAM-ag: inactive; NPY Y2 blocker: inactive

How did CC1CCN(C(C)C(=O)Nc2ccccc2-c2ccccc2)CC1 (stereo not drawn) do in these assays?
EP2 antag: inactive; NPY-Y2 PAM-ag: inactive; EP2 modulator: 82; NPY Y1 blocker: inactive; NPY-Y1 PAM-ag: inactive; NPY Y2 blocker: inactive; EP2 confirm: active

Results for Cc1cc(SC(C)C(=O)O)nc2ccccc12 (stereo not drawn) ?
EP2 antag: inactive; NPY-Y2 PAM-ag: inactive; EP2 modulator: 68; NPY Y1 blocker: inactive; NPY-Y1 PAM-ag: inactive; EP2 confirm: inactive

What do the screens show for `Cc1nn(-c2cc(N3CCCCC3)ccc2N)c(=O)c2ccccc12`?
EP2 antag: inactive; NPY-Y2 PAM-ag: inactive; EP2 modulator: inactive; NPY Y1 blocker: inactive; NPY-Y1 PAM-ag: inactive; NPY Y2 blocker: inactive

Results for CCOC(=O)N1CCN(CC(O)COC2CC(C)CCC2C(C)C)CC1 (stereo not drawn) ?
EP2 antag: inactive; NPY-Y2 PAM-ag: inactive; EP2 modulator: inactive; NPY Y1 blocker: inactive; NPY-Y1 PAM-ag: inactive; NPY Y2 blocker: inactive

How did Oc1ccc(Cl)cc1-c1cc(-c2cccc(Br)c2)n[nH]1 do in these assays?
EP2 antag: inactive; NPY-Y2 PAM-ag: inactive; EP2 modulator: inactive; NPY Y1 blocker: inactive; NPY-Y1 PAM-ag: inactive; NPY Y2 blocker: inactive

Results for Cc1noc(C)c1CSc1ncnc2sc(C)c(C)c12 ?
EP2 antag: inactive; NPY-Y2 PAM-ag: inactive; EP2 modulator: 62.9; NPY Y1 blocker: inactive; NPY-Y1 PAM-ag: inactive; NPY Y2 blocker: inactive; EP2 confirm: active

Results for Fc1ccc(-c2cc(-c3ccccc3)nc(-n3cccn3)n2)cc1 ?
EP2 antag: inactive; NPY-Y2 PAM-ag: inactive; EP2 modulator: inactive; NPY Y1 blocker: inactive; NPY-Y1 PAM-ag: inactive; EP2 confirm: active

Results for [N-]=[N+]=Nc1ccc(C(=O)CSC[C@H](NC(=O)CC[C@H](N)C(=O)O)C(=O)NCC(=O)O)cc1 ?
EP2 antag: inactive; EP2 modulator: 82; EP2 confirm: active

How did CSc1nnc(-c2ccc(F)cc2)o1 do in these assays?
EP2 antag: inactive; NPY-Y2 PAM-ag: inactive; EP2 modulator: 72.0; NPY Y1 blocker: inactive; NPY-Y1 PAM-ag: inactive; NPY Y2 blocker: inactive; EP2 confirm: inactive

What do the screens show for `CN(C)CCN(Cc1ccncc1)Cc1c(F)cccc1Cl`?
EP2 antag: inactive; EP2 modulator: inactive

Results for Cc1cccc2cc(CN(Cc3cccs3)C(=O)c3ccc(F)cc3)c3nnnn3c12 ?
EP2 antag: inactive; EP2 modulator: inactive

Results for COCC(=O)Nc1sc2c(c1C(=O)OC)CCCC2 ?
EP2 antag: inactive; NPY-Y2 PAM-ag: inactive; EP2 modulator: inactive; NPY Y1 blocker: inactive; NPY-Y1 PAM-ag: inactive; NPY Y2 blocker: inactive

What do the screens show for `Cc1cc(C)nc(SCc2nnc(SCC#N)n2-c2cccc(Cl)c2)n1`?
EP2 antag: inactive; NPY-Y2 PAM-ag: inactive; EP2 modulator: inactive; NPY Y1 blocker: inactive; NPY-Y1 PAM-ag: inactive; NPY Y2 blocker: inactive; EP2 confirm: inactive

How did NNc1nc2c(Cl)c(Cl)ccc2s1 do in these assays?
EP2 antag: inactive; NPY-Y2 PAM-ag: inactive; EP2 modulator: inactive; NPY Y1 blocker: inactive; NPY-Y1 PAM-ag: inactive; NPY Y2 blocker: inactive

What do the screens show for `Cc1cccc2cc(CN(CCCN3CCOCC3)Cc3nnnn3Cc3ccccc3)c(=O)[nH]c12`?
EP2 antag: inactive; EP2 modulator: inactive

Results for Cc1nn(Cc2ccccc2)c(Cl)c1C(=O)OCc1nnc(-c2ccccc2)o1 ?
EP2 antag: inactive; NPY-Y2 PAM-ag: inactive; EP2 modulator: inactive; NPY Y1 blocker: inactive; NPY-Y1 PAM-ag: inactive; NPY Y2 blocker: inactive

What do the screens show for `O=C(NC(NNc1ccc([N+](=O)[O-])cc1)(C(F)(F)F)C(F)(F)F)c1ccccc1Cl`?
EP2 antag: inactive; NPY-Y2 PAM-ag: inactive; EP2 modulator: inactive; NPY Y1 blocker: inactive; NPY-Y1 PAM-ag: inactive; NPY Y2 blocker: inactive

What do the screens show for `O=c1[nH]ncc2c3ccccc3n(Cc3cccc(Cl)c3)c12`?
EP2 antag: inactive; NPY-Y2 PAM-ag: inactive; EP2 modulator: inactive; NPY Y1 blocker: inactive; NPY-Y1 PAM-ag: inactive; EP2 confirm: inactive

Results for CCn1c(O)c(C=Nc2cccc(C)c2)sc1=S ?
EP2 antag: inactive; EP2 modulator: inactive

How did CC1CCc2c(sc(N)c2C(=O)OC(C)C)C1 (stereo not drawn) do in these assays?
EP2 antag: inactive; NPY-Y2 PAM-ag: inactive; EP2 modulator: 68; NPY Y1 blocker: inactive; NPY-Y1 PAM-ag: inactive; NPY Y2 blocker: inactive; EP2 confirm: inactive

How did CC(C)[C@H](Cn1nc(C2CC2)ccc1=O)NC(=O)c1ccc(=O)[nH]n1 do in these assays?
EP2 antag: inactive; EP2 modulator: inactive

What do the screens show for `O=S(=O)(c1cccc(C(F)(F)F)c1)N1c2ccccc2-n2cccc2[C@H]1c1cccnc1`?
EP2 antag: inactive; EP2 modulator: inactive; EP2 confirm: active

How did CCCC(=O)Nc1sc(C(=O)Nc2cccc(C)c2C)c(C)c1C(=O)OC do in these assays?
EP2 antag: inactive; EP2 modulator: inactive

Results for COc1ccc(S(=O)(=O)N(CC(=O)N2CCC(C(N)=O)CC2)c2ccc(C)cc2)cc1 ?
EP2 antag: inactive; EP2 modulator: inactive

How did N#Cc1sc2nc(C3CC3)cc(-c3ccc(Cl)cc3)c2c1N do in these assays?
EP2 antag: inactive; NPY-Y2 PAM-ag: inactive; EP2 modulator: 76; NPY Y1 blocker: inactive; NPY-Y1 PAM-ag: inactive; NPY Y2 blocker: inactive; EP2 confirm: inactive
